What all share (test): PAD isozyme inhibitor IC50 panel – biochemical, colorimetric, BAEE substrate, recombinant PAD1-4, selectivity assay for PAD4 inhibitor project, late-stage follow-up (AID 588438)
The target of test [1] is Protein-arginine deiminase type-1 (Homo sapiens) (UniProt Q9ULC6). As to conditions: recombinant PAD1-4, BAEE citrulline colorimetric absorbance; PAD1. The method in brief: (§1)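 Assay system: Recombinant PAD1–4 enzymes | Quantity: PAD1 and PAD4 at 0.2 µM, PAD2 and PAD3 at 0.5 µM | Also added: 10 mM BAEE substrate | Incubation: Enzyme–inhibitor preincubation 15 min, then substrate reaction 15 min, 37 °C | Signal: Citrulline color absorbance at 540 nm | Read-out: Fitted IC50 of remaining activity | Repeats: Duplicate per concentration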

Test [2] has as its target Protein-arginine deiminase type-2 (Homo sapiens) (UniProt Q9Y2J8). As to conditions: recombinant PAD1-4, BAEE citrulline colorimetric absorbance; PAD2. A digest of the protocol: as §1
In test [3] the target is Protein-arginine deiminase type-3 (Homo sapiens) (UniProt Q9ULW8). As to conditions: recombinant PAD1-4, BAEE citrulline colorimetric absorbance; PAD3. A digest of the protocol:
as §1

The target of test [4] is Protein-arginine deiminase type-4 (Homo sapiens) (UniProt Q9UM07). As to conditions: recombinant PAD1-4, BAEE citrulline colorimetric absorbance; PAD4. A digest of the protocol: as §1

SMILES strings stand for the structures. Active and inactive are the calls of the source.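 How the source made its calls: active means IC50 of 1 µM or lower against any of the four PAD enzymes tested; inactive means the rest.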

Sequence of Protein-arginine deiminase type-4 (Homo sapiens) (Q9UM07 whole entry, looked up): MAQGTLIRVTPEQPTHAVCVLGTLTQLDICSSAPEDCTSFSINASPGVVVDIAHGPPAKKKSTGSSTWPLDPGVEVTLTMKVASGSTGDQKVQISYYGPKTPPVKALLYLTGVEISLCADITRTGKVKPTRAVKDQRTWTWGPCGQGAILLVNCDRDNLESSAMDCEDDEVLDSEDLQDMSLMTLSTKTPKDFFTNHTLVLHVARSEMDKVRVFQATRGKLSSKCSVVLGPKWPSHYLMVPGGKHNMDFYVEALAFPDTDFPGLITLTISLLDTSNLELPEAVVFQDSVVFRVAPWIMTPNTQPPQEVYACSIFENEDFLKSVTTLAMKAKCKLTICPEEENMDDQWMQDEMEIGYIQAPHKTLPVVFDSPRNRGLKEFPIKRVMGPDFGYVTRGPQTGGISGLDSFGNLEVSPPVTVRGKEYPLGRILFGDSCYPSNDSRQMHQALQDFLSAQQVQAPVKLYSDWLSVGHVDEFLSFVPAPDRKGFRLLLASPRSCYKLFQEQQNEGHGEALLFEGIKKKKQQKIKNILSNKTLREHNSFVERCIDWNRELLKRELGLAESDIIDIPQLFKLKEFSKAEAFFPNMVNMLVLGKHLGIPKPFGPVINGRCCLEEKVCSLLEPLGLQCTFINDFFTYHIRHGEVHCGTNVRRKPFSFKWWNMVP
Sequence of Protein-arginine deiminase type-1 (Homo sapiens) (Q9ULC6 whole entry, looked up): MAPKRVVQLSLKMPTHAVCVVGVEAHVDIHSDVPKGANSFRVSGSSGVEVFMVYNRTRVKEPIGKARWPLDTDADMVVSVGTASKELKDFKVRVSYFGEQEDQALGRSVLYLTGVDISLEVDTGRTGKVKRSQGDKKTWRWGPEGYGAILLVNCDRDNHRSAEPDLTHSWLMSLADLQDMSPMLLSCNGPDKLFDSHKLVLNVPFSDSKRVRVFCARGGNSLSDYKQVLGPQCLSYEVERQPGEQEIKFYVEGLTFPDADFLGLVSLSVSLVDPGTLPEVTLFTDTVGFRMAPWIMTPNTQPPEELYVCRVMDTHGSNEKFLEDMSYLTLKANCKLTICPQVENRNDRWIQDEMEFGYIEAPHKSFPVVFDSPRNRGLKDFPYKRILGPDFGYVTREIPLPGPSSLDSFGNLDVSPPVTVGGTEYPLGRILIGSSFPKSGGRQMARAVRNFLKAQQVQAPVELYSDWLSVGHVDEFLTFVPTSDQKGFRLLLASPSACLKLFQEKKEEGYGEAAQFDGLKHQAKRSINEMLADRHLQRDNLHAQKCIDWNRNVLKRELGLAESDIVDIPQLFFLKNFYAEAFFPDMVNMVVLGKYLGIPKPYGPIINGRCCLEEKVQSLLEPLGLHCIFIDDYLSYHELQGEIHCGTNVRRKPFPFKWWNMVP
Sequence of Protein-arginine deiminase type-2 (Homo sapiens) (Q9Y2J8 whole entry, looked up): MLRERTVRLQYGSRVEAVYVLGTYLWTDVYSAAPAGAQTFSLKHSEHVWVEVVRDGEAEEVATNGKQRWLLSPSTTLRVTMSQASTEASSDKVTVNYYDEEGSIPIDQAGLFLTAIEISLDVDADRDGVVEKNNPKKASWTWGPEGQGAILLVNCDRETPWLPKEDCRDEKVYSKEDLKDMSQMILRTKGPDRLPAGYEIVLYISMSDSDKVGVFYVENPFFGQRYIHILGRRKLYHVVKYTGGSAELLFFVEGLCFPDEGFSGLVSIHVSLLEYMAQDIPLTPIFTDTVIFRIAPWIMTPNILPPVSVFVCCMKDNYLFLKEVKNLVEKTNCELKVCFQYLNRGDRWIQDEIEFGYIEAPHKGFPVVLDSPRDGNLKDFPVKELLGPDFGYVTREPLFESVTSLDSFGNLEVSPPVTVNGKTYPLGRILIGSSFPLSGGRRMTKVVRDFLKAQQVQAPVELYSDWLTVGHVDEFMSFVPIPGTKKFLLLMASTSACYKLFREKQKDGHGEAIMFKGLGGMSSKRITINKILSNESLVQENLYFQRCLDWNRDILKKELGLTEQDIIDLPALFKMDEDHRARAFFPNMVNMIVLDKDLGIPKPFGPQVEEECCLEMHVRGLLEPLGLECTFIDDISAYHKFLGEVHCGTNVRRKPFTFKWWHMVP
Sequence of Protein-arginine deiminase type-3 (Homo sapiens) (Q9ULW8 whole entry, looked up): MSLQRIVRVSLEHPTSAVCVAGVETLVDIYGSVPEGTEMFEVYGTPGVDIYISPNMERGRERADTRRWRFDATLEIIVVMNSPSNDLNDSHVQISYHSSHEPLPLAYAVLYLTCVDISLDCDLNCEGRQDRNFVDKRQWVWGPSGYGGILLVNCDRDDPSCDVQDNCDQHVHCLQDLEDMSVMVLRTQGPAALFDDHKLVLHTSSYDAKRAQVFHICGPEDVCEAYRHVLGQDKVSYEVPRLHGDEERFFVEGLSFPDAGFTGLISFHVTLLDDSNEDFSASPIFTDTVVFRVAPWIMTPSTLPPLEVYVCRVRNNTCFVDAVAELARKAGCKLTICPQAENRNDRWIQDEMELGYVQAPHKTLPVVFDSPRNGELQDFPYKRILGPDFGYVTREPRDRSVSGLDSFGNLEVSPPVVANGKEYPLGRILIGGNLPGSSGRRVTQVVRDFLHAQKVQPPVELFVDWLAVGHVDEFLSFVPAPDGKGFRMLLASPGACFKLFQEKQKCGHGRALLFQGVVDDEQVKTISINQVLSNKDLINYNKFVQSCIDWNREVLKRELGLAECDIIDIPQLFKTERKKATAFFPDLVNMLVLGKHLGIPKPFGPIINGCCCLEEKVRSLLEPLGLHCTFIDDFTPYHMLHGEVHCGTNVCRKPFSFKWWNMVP

With `COC(=O)c1cccc(-c2ccc3c(n2)C(=O)C(N)=CC3=O)n1`, the IC50 result in test [1] was “inactive”. Further, the IC50 is 420 nM in test [2], 330 nM in test [3] and 880 nM in test [4].

By IC50 is commonly meant the concentration that inhibits the measured activity by half.

Values taken from PubChem BioAssay AID588438 (The Scripps Research Institute Molecular Screening Center, 2011).
